The source made the active and inactive calls.
Legend:
Mus musculus [1] = experiment: Toxicity in Swiss mouse assessed as change in myeloperoxidase activity in stomach at 10 mg/kg, ip for 7 days by spectrophotometric analysis; format: organism-based; parameters: dose 10 mg/kg, route intraperitoneal; settings: in vivo, 168 h
Summary of the method: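 Mice dosed daily ip at 10 mg/kg for 7 days. Stomach homogenized in 50 mM phosphate buffer pH 6.0 with 0.5% HTAB and centrifuged at 16100g. Supernatant mixed with o-dianisidine (0.167 mg/mL) and 0.015% H2O2; read at 450 nm three times within 1 min. Activity expressed as neutrophils ×10⁴/mg tissue against a neutrophil standard curve.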

Mus musculus [2] = experiment: Hepatotoxicity in Swiss mouse assessed as change in plasma AST level at 10 mg/kg, ip for 7 days; format: toxicity, organism-based; parameters: dose 10 mg/kg, route intraperitoneal; settings: in vivo, 168 h
Summary of the method: (§1)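 Mice dosed daily ip at 10 mg/kg for 7 days; vehicle was saline or Tris/HCl pH 8.0. Plasma AST and ALT measured with a diagnostic kit.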

Mus musculus [3] = experiment: Hepatotoxicity in Swiss mouse assessed as change in plasma ALT level at 10 mg/kg, ip for 7 days; format: toxicity, organism-based; parameters: dose 10 mg/kg, route intraperitoneal; settings: in vivo, 168 h; summary of the method: as §1
Mus musculus [4] = experiment: Neurotoxicity in Swiss mouse assessed as change in motor response at 10 mg/kg, ip after 5.5 hrs by rotarod test (reference value: 180 seconds); format: toxicity, organism-based; parameters: dose 10 mg/kg, route intraperitoneal; settings: in vivo
Summary of the method: (§2)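 Rota-rod with a 2.5 cm bar at 22 rpm. Mice pre-selected 24 h earlier by staying on the bar for two consecutive 180 s periods. Given 10 mg/kg ip (vehicle 2% DMSO in saline) and tested at 1.5, 3.5 and 5.5 h, with a 180 s cutoff. n = 6.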

Mus musculus [5] = experiment: Neurotoxicity in Swiss mouse assessed as change in motor response at 10 mg/kg, ip after 3.5 hrs by rotarod test (reference value: 180 seconds); format: toxicity, organism-based; parameters: dose 10 mg/kg, route intraperitoneal; settings: in vivo; summary of the method: as §2
Mus musculus [6] = experiment: Neurotoxicity in Swiss mouse assessed as change in motor response at 10 mg/kg, ip after 1.5 hrs by rotarod test (reference value: 180 seconds); format: toxicity, organism-based; parameters: dose 10 mg/kg, route intraperitoneal; settings: in vivo; summary of the method: as §2
Mus musculus [7] = experiment: Antiinflammatory activity in Swiss mouse assessed as increase in carrageenan-induced IL-10 production 10 mg/kg, ip administered 30 mins prior to carrageenan-challenge measured after 3 hrs by ELISA; format: functional, organism-based; parameters: dose 10 mg/kg
Summary of the method: (§3)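 Compound given ip in saline 30 min before intraplantar carrageenan (300 μg/paw). Paw skin taken 3 h later and homogenized in 500 μL buffer with protease inhibitors. TNF-α, IL-1β, IL-6, IL-33 and IL-10 measured by ELISA, reported as pg/100 mg tissue. Saline-injected paws served as controls. Six mice per group; representative of two experiments.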

Mus musculus [8] = experiment: Antiinflammatory activity in Swiss mouse assessed as inhibition of carrageenan-induced IL-33 production 10 mg/kg, ip administered 30 mins prior to carrageenan-challenge measured after 3 hrs by ELISA; format: functional, organism-based; parameters: dose 10 mg/kg; settings: at 10 mg/kg; summary of the method: as §3
Mus musculus [9] = experiment: Antiinflammatory activity in Swiss mouse assessed as inhibition of carrageenan-induced IL-6 production 10 mg/kg, ip administered 30 mins prior to carrageenan-challenge measured after 3 hrs by ELISA; format: functional, organism-based; parameters: dose 10 mg/kg; settings: at 10 mg/kg; summary of the method: as §3
Mus musculus [10] = experiment: Antiinflammatory activity in Swiss mouse assessed as inhibition of carrageenan-induced IL-1beta production 10 mg/kg, ip administered 30 mins prior to carrageenan-challenge measured after 3 hrs by ELISA; format: functional, organism-based; parameters: dose 10 mg/kg; settings: at 10 mg/kg; summary of the method: as §3
Mus musculus [11] = experiment: Antiinflammatory activity in Swiss mouse assessed as inhibition of carrageenan-induced TNFalpha production 10 mg/kg, ip administered 30 mins prior to carrageenan-challenge measured after 3 hrs by ELISA; format: functional, organism-based; parameters: dose 10 mg/kg; settings: at 10 mg/kg; summary of the method: as §3
Mus musculus [12] = experiment: Antioxidant activity in Swiss mouse assessed as prevention of carrageenan-induced decrease in 2,2'-Azinobis(3-ethylbenzothiazoline 6-sulfonic acid) scavenging ability at 10 mg/kg, ip administered 30 mins prior to carrageenan-challenge measured after 3 hrs by spectrophotometric analysis; format: functional, organism-based; parameters: dose 10 mg/kg
Summary of the method: (§4)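 Given at 10 mg/kg ip 30 min before intraplantar carrageenan; plantar skin taken at 3 h, two mice pooled per sample. Tissue homogenized in 1.15% KCl. FRAP: 37 °C for 30 min, absorbance at 595 nm. ABTS: diluted to A730 0.80 in PBS pH 7.4, read at 730 nm after 6 min. Both expressed as Trolox equivalents/mg tissue (Trolox standard 1.5–30 μmol/L final).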

Mus musculus [13] = experiment: Antioxidant activity in Swiss mouse assessed as prevention of carrageenan-induced decrease in ferric-reducing ability potential at 10 mg/kg, ip administered 30 mins prior to carrageenan-challenge measured after 3 hrs by spectrophotometric analysis; format: functional, organism-based; parameters: dose 10 mg/kg; summary of the method: as §4
Mus musculus [14] = experiment: Antioxidant activity in Swiss mouse assessed as prevention of carrageenan-induced decrease in GSH levels at 10 mg/kg, ip administered 30 mins prior to carrageenan-challenge measured after 3 hrs by UV-vis spectrophotometric analysis; format: functional, organism-based; parameters: dose 10 mg/kg
Summary of the method: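 Given at 10 mg/kg ip 30 min before intraplantar carrageenan (300 μg/paw); plantar skin taken at 3 h, four paws pooled per sample. Tissue homogenized in 0.02 M EDTA with TCA and centrifuged. Supernatant reacted with DTNB in Tris 0.4 M pH 8.9; absorbance read at 412 nm after 5 min. Reported as nmol GSH/mg tissue. Three pools per experiment.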

Mus musculus [15] = experiment: Antinociceptive activity in Swiss mouse assessed as inhibition of complete Freund's adjuvant-induced thermal hyperalgesia at 10 mg/kg, ip administered 24 hrs after complete Freund's adjuvant-challenge for seven days by hot plate test; format: functional, organism-based; parameters: dose 10 mg/kg
Summary of the method: (§5)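 Treatment at 10 mg/kg ip given daily, starting 24 h after intraplantar CFA (10 μL/paw), for seven days. Electronic pressure-meter (Δ threshold, g) and hot plate (55 °C, 30 s cutoff) read every 24 h over days 1–8. Six mice per group.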

Mus musculus [16] = experiment: Antinociceptive activity in Swiss mouse assessed as inhibition of complete Freund's adjuvant-induced mechanical hyperalgesia at 10 mg/kg, ip administered 24 hrs after complete Freund's adjuvant-challenge for seven days by electronic pressure-meter test; format: functional, organism-based; parameters: dose 10 mg/kg; summary of the method: as §5
Mus musculus [17] = experiment: Antinociceptive activity in Swiss mouse assessed as inhibition of capsaicin-induced thermal hyperalgesia at 10 mg/kg, ip administered 30 mins prior to capsaicin-challenge measured after 1 to 3 hrs by hot plate test; format: functional, organism-based; parameters: dose 10 mg/kg
Summary of the method: (§6)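 Dosed at 10 mg/kg ip 30 min before intraplantar capsaicin (1.6 μg/paw). Mechanical hyperalgesia measured by electronic pressure-meter as Δ withdrawal threshold (g), average of three readings. Thermal hyperalgesia measured as hot-plate latency at 55 °C with a 30 s cutoff. Both read at 1, 3 and 5 h. Six mice per group.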

Mus musculus [18] = experiment: Antinociceptive activity in Swiss mouse assessed as inhibition of capsaicin-induced mechanical hyperalgesia at 10 mg/kg, ip administered 30 mins prior to capsaicin-challenge measured after 1 to 5 hrs by electronic pressure-meter test; format: functional, organism-based; parameters: dose 10 mg/kg; summary of the method: as §6

O=c1cc(-c2ccc(O)cc2)oc2c([C@@H]3O[C@H](CO)[C@@H](O)[C@H](O)[C@H]3O)c(O)cc(O)c12 [VITEXIN]
Activity (Mus musculus [1]): Non-toxic | Activity (Mus musculus [2]): Non-toxic | Activity (Mus musculus [3]): Non-toxic | Time (Mus musculus [4]): 180 s | Time (Mus musculus [5]): 180 s | Time (Mus musculus [6]): 180 s | Activity (Mus musculus [7]): Active | inhibition (Mus musculus [8]): Active | inhibition (Mus musculus [9]): Active | inhibition (Mus musculus [10]): Active | inhibition (Mus musculus [11]): Active | Activity (Mus musculus [12]): Active | Activity (Mus musculus [13]): Active | Activity (Mus musculus [14]): Active | inhibition (Mus musculus [15]): Active | inhibition (Mus musculus [16]): Active | inhibition (Mus musculus [17]): Active | inhibition (Mus musculus [18]): Active

— ChEMBL document CHEMBL2384933, “Vitexin inhibits inflammatory pain in mice by targeting TRPV1, oxidative stress, and cytokines” (J Nat Prod, 2013)
